Results reported in ChEMBL document CHEMBL1629636, “In vitro susceptibility of Borrelia spielmanii to antimicrobial agents commonly used for treatment of Lyme disease” (2009).
≈ marks a conversion by molar mass, not a printed value.

Columns and labels:
Format in all cases: functional
Borrelia afzelii [1] = test: Antimicrobial activity against Borrelia afzelii isolate G600 after 72 hrs by colorimetric assay; settings: Borreliella afzelii, isolate G600, 72 h
How it was run: (§1)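 Tested in microtiter trays preloaded with lyophilized antibiotics; clinical isolates were low-passage (10 to 20 passages). MIC was read by colorimetric assay after 72 h. MBC was defined as 100% killing in liquid medium at 72 h: aliquots from vials showing no growth were diluted 1:1,000 in BSK and checked for regrowth after 3 weeks of subculture. Values are medians of three independent experiments on separate days.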

Borrelia afzelii [2] = test: Antimicrobial activity against Borrelia afzelii isolate G1039 after 72 hrs by colorimetric assay; settings: Borreliella afzelii, isolate G1039, 72 h; how it was run: as §1
Borrelia afzelii [3] = test: Antimicrobial activity against Borrelia afzelii isolate FEM1 after 72 hrs by colorimetric assay; settings: Borreliella afzelii, isolate FEM1, 72 h; how it was run: as §1
Borrelia spielmanii [4] = test: Antimicrobial activity against Borrelia spielmanii isolate TIsar3 after 72 hrs by colorimetric assay; settings: Borreliella spielmanii, isolate TIsar3, 72 h; how it was run: as §1
Borrelia garinii [5] = test: Antimicrobial activity against Borrelia garinii isolate M2094 after 72 hrs by colorimetric assay; settings: Borreliella garinii, isolate M2094, 72 h; how it was run: as §1
Borrelia spielmanii [6] = test: Antimicrobial activity against Borrelia spielmanii isolate PMai after 72 hrs by colorimetric assay; settings: Borreliella spielmanii; how it was run: as §1
Borrelia spielmanii [7] = test: Antimicrobial activity against Borrelia spielmanii isolate PJes after 72 hrs by colorimetric assay; settings: Borreliella spielmanii; how it was run: as §1
[8] = Antimicrobial activity against Borrelia burgdorferi B31 after 72 hrs by colorimetric assay; settings: Borreliella burgdorferi; how it was run: as §1
Borrelia spielmanii [9] = test: Antimicrobial activity against Borrelia spielmanii isolate TIsar2 after 72 hrs by colorimetric assay; settings: Borreliella spielmanii, isolate TIsar2, 72 h; how it was run: as §1
Borrelia spielmanii [10] = test: Antimicrobial activity against Borrelia spielmanii isolate PC-Eq17 after 72 hrs by colorimetric assay; settings: Borreliella spielmanii, isolate PC-Eq17, 72 h; how it was run: as §1
[11] = Antimicrobial activity against Borrelia spielmanii A14S after 72 hrs by colorimetric assay; settings: Borreliella spielmanii
How it was run: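 Low-passage isolates (10 to 20 passages) grown in BSK medium were tested in microtiter trays precoated with lyophilized antimicrobials. MIC was read colorimetrically after 72 h. Independent experiments were run on three different days, and the MIC reported is the median of the three.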

Borrelia garinii [12] = test: Antimicrobial activity against Borrelia garinii isolate G1 after 72 hrs by colorimetric assay; settings: Borreliella garinii, isolate G1, 72 h; how it was run: as §1
Borrelia burgdorferi = test: Antimicrobial activity against Borrelia burgdorferi isolate LW2 after 72 hrs by colorimetric assay; settings: Borreliella burgdorferi, isolate LW2, 72 h; how it was run: as §1
Borrelia spielmanii [13] = test: Antimicrobial activity against Borrelia spielmanii isolate PAnz after 72 hrs by colorimetric assay; settings: Borreliella spielmanii; how it was run: as §1
Borrelia garinii [14] = test: Antimicrobial activity against Borrelia garinii isolate PSth after 72 hrs by colorimetric assay; settings: Borreliella garinii; how it was run: as §1
Borrelia spielmanii [15] = test: Antimicrobial activity against Borrelia spielmanii isolate PSig2 after 72 hrs by colorimetric assay; settings: Borreliella spielmanii, isolate PSig2, 72 h; how it was run: as §1
Borrelia spielmanii [16] = test: Antimicrobial activity against Borrelia spielmanii isolate PMew after 72 hrs by colorimetric assay; settings: Borreliella spielmanii; how it was run: as §1
Staphylococcus aureus = test: Antimicrobial activity against Staphylococcus aureus ATCC 29213 after 72 hrs by colorimetric assay; settings: ATCC 29213, 72 h
How it was run: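 Quality-control MIC followed the CLSI method with two changes: BSK medium was used, and the antibiotic-medium preparation was preincubated for 48 h before testing. Tests were run on three different days, and the MIC reported is the median of the three.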

Borrelia spielmanii [17] = test: Antimicrobial activity against Borrelia spielmanii isolate PHap after 72 hrs by colorimetric assay; settings: Borreliella spielmanii; how it was run: as §1
Borrelia = test: Antimicrobial activity against Borrelia clinical isolate after 72 hrs by colorimetric assay; settings: for MIC90: Borrelia, 72 h; how it was run: as §1

Structure (SMILES) | MBC (Borrelia afzelii [1]) | MIC (Borrelia afzelii [1]) | MBC (Borrelia afzelii [2]) | MIC (Borrelia afzelii [2]) | MBC (Borrelia afzelii [3]) | MIC (Borrelia afzelii [3]) | MBC (Borrelia spielmanii [4]) | MIC (Borrelia spielmanii [4]) | MBC (Borrelia garinii [5]) | MIC (Borrelia garinii [5]) | MBC (Borrelia spielmanii [6]) | MIC (Borrelia spielmanii [6]) | MBC (Borrelia spielmanii [7]) | MIC (Borrelia spielmanii [7]) | MBC [8] | MIC [8] | MBC (Borrelia spielmanii [9]) | MIC (Borrelia spielmanii [9]) | MBC (Borrelia spielmanii [10]) | MIC (Borrelia spielmanii [10]) | other results
CC[C@H]1OC(=O)[C@H](C)[C@@H](O[C@H]2C[C@@](C)(OC)[C@@H](O)[C@H](C)O2)[C@H](C)[C@@H](O[C@@H]2O[C@H](C)C[C@H](N(C)C)[C@H]2O)[C@](C)(OC)C[C@@H](C)C(=O)[C@H](C)[C@@H](O)[C@]1(C)O [CLARITHROMYCIN] | 0.5 µg/mL (≈ 0.668 µM) | 0.0079 µg/mL (≈ 0.0106 µM) | 1 µg/mL (≈ 1.34 µM) | 0.0039 µg/mL (≈ 0.00521 µM) | 1 µg/mL (≈ 1.34 µM) | 0.0039 µg/mL (≈ 0.00521 µM) | 1 µg/mL (≈ 1.34 µM) | 0.0079 µg/mL (≈ 0.0106 µM) | 1 µg/mL (≈ 1.34 µM) | 0.0039 µg/mL (≈ 0.00521 µM) | 0.5 µg/mL (≈ 0.668 µM) | 0.0019 µg/mL (≈ 0.00254 µM) | 0.5 µg/mL (≈ 0.668 µM) | 0.0039 µg/mL (≈ 0.00521 µM) | 2 µg/mL (≈ 2.67 µM) | 0.0079 µg/mL (≈ 0.0106 µM) | 0.5 µg/mL (≈ 0.668 µM) | 0.0079 µg/mL (≈ 0.0106 µM) | 1 µg/mL (≈ 1.34 µM) | 0.0019 µg/mL (≈ 0.00254 µM) | MBC [11]: 1 µg/mL (≈ 1.34 µM); MIC [11]: 0.0039 µg/mL (≈ 0.00521 µM); MBC (Borrelia garinii [12]): 1 µg/mL (≈ 1.34 µM); MIC (Borrelia garinii [12]): 0.0019 µg/mL (≈ 0.00254 µM); MBC (Borrelia burgdorferi): 4 µg/mL (≈ 5.35 µM); MIC (Borrelia burgdorferi): 0.0039 µg/mL (≈ 0.00521 µM); MBC (Borrelia spielmanii [13]): 1 µg/mL (≈ 1.34 µM); MIC (Borrelia spielmanii [13]): 0.0019 µg/mL (≈ 0.00254 µM); MBC (Borrelia garinii [14]): 2 µg/mL (≈ 2.67 µM); MIC (Borrelia garinii [14]): 0.0079 µg/mL (≈ 0.0106 µM); MBC (Borrelia spielmanii [15]): 1 µg/mL (≈ 1.34 µM); MIC (Borrelia spielmanii [15]): 0.0019 µg/mL (≈ 0.00254 µM); MBC (Borrelia spielmanii [16]): 1 µg/mL (≈ 1.34 µM); MIC (Borrelia spielmanii [16]): 0.0079 µg/mL (≈ 0.0106 µM); MIC (Staphylococcus aureus): 0.063 µg/mL (≈ 0.0842 µM); MBC (Borrelia spielmanii [17]): 0.5 µg/mL (≈ 0.668 µM); MIC (Borrelia spielmanii [17]): 0.0019 µg/mL (≈ 0.00254 µM); MBC90 (Borrelia): 1 µg/mL (≈ 1.34 µM); MIC90 (Borrelia): 0.0079 µg/mL (≈ 0.0106 µM)
CO/N=C(\C(=O)N[C@@H]1C(=O)N2C(C(=O)O)=C(COC(N)=O)CS[C@H]12)c1ccco1 [CEFUROXIME] | 4 µg/mL (≈ 9.43 µM) | 0.25 µg/mL (≈ 0.589 µM) | 8 µg/mL (≈ 18.9 µM) | 0.125 µg/mL (≈ 0.295 µM) | > 8 µg/mL | 0.5 µg/mL (≈ 1.18 µM) | 4 µg/mL (≈ 9.43 µM) | 0.5 µg/mL (≈ 1.18 µM) | > 8 µg/mL | 0.125 µg/mL (≈ 0.295 µM) | 8 µg/mL (≈ 18.9 µM) | 0.125 µg/mL (≈ 0.295 µM) | 8 µg/mL (≈ 18.9 µM) | 0.125 µg/mL (≈ 0.295 µM) | > 8 µg/mL | 0.125 µg/mL (≈ 0.295 µM) | 2 µg/mL (≈ 4.71 µM) | 0.125 µg/mL (≈ 0.295 µM) | > 8 µg/mL | 0.125 µg/mL (≈ 0.295 µM) | MBC [11]: 8 µg/mL (≈ 18.9 µM); MIC [11]: 0.125 µg/mL (≈ 0.295 µM); MBC (Borrelia garinii [12]): > 8 µg/mL; MIC (Borrelia garinii [12]): 0.125 µg/mL (≈ 0.295 µM); MBC (Borrelia burgdorferi): 8 µg/mL (≈ 18.9 µM); MIC (Borrelia burgdorferi): 0.125 µg/mL (≈ 0.295 µM); MBC (Borrelia spielmanii [13]): > 8 µg/mL; MIC (Borrelia spielmanii [13]): 0.125 µg/mL (≈ 0.295 µM); MBC (Borrelia garinii [14]): > 8 µg/mL; MIC (Borrelia garinii [14]): 0.125 µg/mL (≈ 0.295 µM); MBC (Borrelia spielmanii [15]): 8 µg/mL (≈ 18.9 µM); MIC (Borrelia spielmanii [15]): 0.125 µg/mL (≈ 0.295 µM); MBC (Borrelia spielmanii [16]): > 8 µg/mL; MIC (Borrelia spielmanii [16]): 0.125 µg/mL (≈ 0.295 µM); MIC (Staphylococcus aureus): 2 µg/mL (≈ 4.71 µM); MBC (Borrelia spielmanii [17]): > 8 µg/mL; MIC (Borrelia spielmanii [17]): 0.25 µg/mL (≈ 0.589 µM); MBC90 (Borrelia): >8 µg/mL; MIC90 (Borrelia): 0.25 µg/mL (≈ 0.589 µM)
CC1(C)S[C@@H]2[C@H](NC(=O)[C@H](N)c3ccc(O)cc3)C(=O)N2[C@H]1C(=O)O [AMOXICILLIN] | 4 µg/mL (≈ 10.9 µM) | 1 µg/mL (≈ 2.74 µM) | 8 µg/mL (≈ 21.9 µM) | 0.5 µg/mL (≈ 1.37 µM) | 4 µg/mL (≈ 10.9 µM) | 4 µg/mL (≈ 10.9 µM) | 4 µg/mL (≈ 10.9 µM) | 2 µg/mL (≈ 5.47 µM) | 16 µg/mL (≈ 43.8 µM) | 0.25 µg/mL (≈ 0.684 µM) | 8 µg/mL (≈ 21.9 µM) | 2 µg/mL (≈ 5.47 µM) | 16 µg/mL (≈ 43.8 µM) | 0.25 µg/mL (≈ 0.684 µM) | 16 µg/mL (≈ 43.8 µM) | 0.5 µg/mL (≈ 1.37 µM) | 16 µg/mL (≈ 43.8 µM) | ≤ 0.125 µg/mL | > 16 µg/mL | 0.5 µg/mL (≈ 1.37 µM) | MBC [11]: 16 µg/mL (≈ 43.8 µM); MIC [11]: 0.25 µg/mL (≈ 0.684 µM); MBC (Borrelia garinii [12]): 16 µg/mL (≈ 43.8 µM); MIC (Borrelia garinii [12]): ≤ 0.125 µg/mL; MBC (Borrelia burgdorferi): 4 µg/mL (≈ 10.9 µM); MIC (Borrelia burgdorferi): 1 µg/mL (≈ 2.74 µM); MBC (Borrelia spielmanii [13]): 16 µg/mL (≈ 43.8 µM); MIC (Borrelia spielmanii [13]): 0.25 µg/mL (≈ 0.684 µM); MBC (Borrelia garinii [14]): 8 µg/mL (≈ 21.9 µM); MIC (Borrelia garinii [14]): 0.125 µg/mL (≈ 0.342 µM); MBC (Borrelia spielmanii [15]): 16 µg/mL (≈ 43.8 µM); MIC (Borrelia spielmanii [15]): 0.5 µg/mL (≈ 1.37 µM); MBC (Borrelia spielmanii [16]): > 16 µg/mL; MIC (Borrelia spielmanii [16]): 1 µg/mL (≈ 2.74 µM); MIC (Staphylococcus aureus): 2 µg/mL (≈ 5.47 µM); MBC (Borrelia spielmanii [17]): > 16 µg/mL; MIC (Borrelia spielmanii [17]): 2 µg/mL (≈ 5.47 µM); MBC90 (Borrelia): >16 µg/mL; MIC90 (Borrelia): 2 µg/mL (≈ 5.47 µM)
